In one assay the target is Cannabinoid receptor 1 (Homo sapiens, UniProt P21554). Put plainly: Displacement of [3H]CP-55,940 from human recombinant CB1R expressed in HEK-293 cells after 90 mins by liquid scintillation counting. Details: species or system HEK293.
In assay [1] the target is T1, Cannabinoid receptor 2 (Homo sapiens, UniProt P34972). Put plainly: Displacement of [3H]CP-55,940 from human recombinant CB2R expressed in HEK-293 cells after 90 mins by liquid scintillation counting. More on the design: species or system HEK293.
The test system of a further assay is HEK293. Put plainly: Selectivity ratio of Ki for human recombinant CB1R expressed in HEK-293 cells to Ki for human recombinant CB2R expressed in HEK-293 cells. Type of assay: cell-based.
In assay [2] the target is T1, Cannabinoid receptor 2. Put plainly: Antagonist activity at human recombinant CB2R expressed in U2OS cells assessed as inhibition of WIN-55212-induced beta-arrestin-GFP binding to receptor preincubated for 15 mins by fluorescent microscopy. It counts as cell-based. The gist of the method: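 Same βarr2-GFP redistribution set-up in hCB2R U2OS cells on coverslips. […] Fixed in 4% paraformaldehyde, imaged by fluorescence microscopy. […] Three experiments in duplicate.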

Assay [3] has as its target T1, Cannabinoid receptor 2. As to the kind of experiment: Antagonist activity at human recombinant CB2R expressed in WIN-55212-stimulated U2OS cells assessed as increase in forskolin-mediated cAMP level after 30 mins by time-resolved fluorescence assay. Type of assay: functional, cell-based.
The target of assay [4] is T1, Cannabinoid receptor 2. Put plainly: Agonist activity at human recombinant CB2R expressed in U2OS cells assessed as beta-arrestin-GFP binding to receptor […] by fluorescent microscopy. Type of assay: cell-based.
In assay [5] the target is T1, Cannabinoid receptor 2. As to the kind of experiment: Agonist activity at human recombinant CB2R expressed in […] U2OS cells assessed as reduction in forskolin-mediated cAMP level after 30 mins by time-resolved fluorescence assay. Type of assay: functional, cell-based. The gist of the method: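 hCB2R-expressing U2OS cells in HBSS stimulation buffer with 0.1% BSA, 0.5 mM IBMX and 5 mM HEPES, pH 7.4, at 3000 cells/well. Cells treated with forskolin (10 μM final) and various ligand concentrations for 30 min at room temperature. cAMP measured by LANCE TR-FRET (Eu-cAMP tracer plus ULight antibody, 1 h in the dark, 615/665 nm) against a cAMP standard curve. Three experiments in triplicate.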

Bounds are passed on as bounds.

Chain of Cannabinoid receptor 1 (P21554 whole entry): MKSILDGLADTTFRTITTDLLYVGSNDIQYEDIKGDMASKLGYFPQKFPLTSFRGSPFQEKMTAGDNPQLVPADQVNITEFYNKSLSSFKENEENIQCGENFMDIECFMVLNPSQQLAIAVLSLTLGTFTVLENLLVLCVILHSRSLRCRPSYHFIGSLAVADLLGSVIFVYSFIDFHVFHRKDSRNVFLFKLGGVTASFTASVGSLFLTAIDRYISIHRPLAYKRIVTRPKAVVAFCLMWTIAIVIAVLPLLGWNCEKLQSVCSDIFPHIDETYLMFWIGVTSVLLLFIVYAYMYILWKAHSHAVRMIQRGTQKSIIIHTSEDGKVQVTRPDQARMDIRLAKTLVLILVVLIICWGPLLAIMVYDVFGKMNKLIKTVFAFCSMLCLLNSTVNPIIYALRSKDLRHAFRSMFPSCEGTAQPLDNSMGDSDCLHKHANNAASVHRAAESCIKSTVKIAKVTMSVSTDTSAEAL
T1 sequence (P34972 whole entry): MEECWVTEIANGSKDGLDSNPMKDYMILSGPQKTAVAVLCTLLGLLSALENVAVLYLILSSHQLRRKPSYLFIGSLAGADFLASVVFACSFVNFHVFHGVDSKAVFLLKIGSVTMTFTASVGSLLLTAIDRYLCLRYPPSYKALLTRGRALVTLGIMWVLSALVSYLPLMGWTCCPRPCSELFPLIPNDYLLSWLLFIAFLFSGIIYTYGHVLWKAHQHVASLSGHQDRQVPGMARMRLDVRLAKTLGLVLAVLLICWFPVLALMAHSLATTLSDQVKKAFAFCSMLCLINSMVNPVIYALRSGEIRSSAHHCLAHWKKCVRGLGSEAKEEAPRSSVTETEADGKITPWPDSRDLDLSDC

Take `CC1CCC(NC(=O)c2cc3cc(Br)cnc3n(Cc3ccc(F)cc3)c2=O)CC1` (stereo not drawn): the Ki was 96.1 nM on Cannabinoid receptor 1 and 0.18 nM on Cannabinoid receptor 2 [1]. Moreover, the IC50 at Cannabinoid receptor 2 [1] is 0.72 nM; on Cannabinoid receptor 2 [2], 31.6 nM; on Cannabinoid receptor 2 [3] (u2os) it was “ND(Insoluble)”. Also, the Ratio Ki in the assay with HEK293 is 534.

Regarding `CC1CCC(NC(=O)c2cc3cc(-c4ccc(F)cc4)cnc3n(Cc3ccc(F)cc3)c2=O)CC1` (stereo not drawn), the figures for the Ki on Cannabinoid receptor 1 and on Cannabinoid receptor 2 [1] were greater than 10000 nM and 2.17 nM, respectively.

For `CCOC(=O)CCn1c(=O)c(C(=O)NC2CCC(C)CC2)cc2cccnc21` (stereo not drawn), the values for the Ki at Cannabinoid receptor 1 and at Cannabinoid receptor 2 [1] were greater than 10000 nM and 176 nM, respectively.

Take `CC1CCC(NC(=O)c2cc3cccnc3n(CCC(=O)O)c2=O)CC1` (stereo not drawn): the Ki is greater than 10000 nM on Cannabinoid receptor 1 and 1390 nM at Cannabinoid receptor 2 [1].

Turning to `CC1CCC(NC(=O)c2cc3cccnc3n(CCCCCCO)c2=O)CC1` (stereo not drawn), the Ki on Cannabinoid receptor 1 was greater than 10000 nM; on Cannabinoid receptor 2 [1], 18 nM.

Regarding `COC(=O)CCCCn1c(=O)c(C(=O)NC2CCC(C)CC2)cc2cccnc21` (stereo not drawn), the results for the Ki on Cannabinoid receptor 1 and at Cannabinoid receptor 2 [1] were greater than 10000 nM and 27.1 nM, respectively.

On to `CCCCCn1c(=O)c(C(=O)NC2CCC(C)CC2)cc2cccnc21` (stereo not drawn), for which the Ki at Cannabinoid receptor 1 is 908 nM; at Cannabinoid receptor 2 [1] it was 2.82 nM. The Ratio Ki in the assay on HEK293 came to 322.

With `CC1CCC(NC(=O)c2cc3cccnc3n(CCCCCO)c2=O)CC1` (stereo not drawn), the Ki on Cannabinoid receptor 1 was greater than 10000 nM; at Cannabinoid receptor 2 [1] it was 3.6 nM.

Consider `C[C@H]1CC[C@@H](NC(=O)c2cc3cc(Br)cnc3n(Cc3ccc(F)cc3)c2=O)CC1`, for which the values for the Ki at Cannabinoid receptor 1 and on Cannabinoid receptor 2 [1] were 121 nM and 0.12 nM, respectively. Further, the Ratio Ki with HEK293 turned out to be 1010.

With `CC1CCC(NC(=O)c2cc3cc(Br)cnc3n(CCN3CCOCC3)c2=O)CC1` (stereo not drawn), the results for the Ki at Cannabinoid receptor 1 and at Cannabinoid receptor 2 [1] were 750 nM and 1.26 nM, respectively. In the assay with HEK293, the Ratio Ki amounted to 595. In addition, the results for the IC50 on Cannabinoid receptor 2 [2] and on Cannabinoid receptor 2 [3] (read-out: IC50) were 32.1 nM and 59.6 nM, respectively.

Turning to `C[C@H]1CC[C@@H](NC(=O)c2cc3cc(-c4ccco4)cnc3n(Cc3ccc(F)cc3)c2=O)CC1`, the Ki at Cannabinoid receptor 1 amounted to 4060 nM; on Cannabinoid receptor 2 [1], 0.27 nM. Further, in the assay with HEK293, the Ratio Ki was determined as 15000.

As to `CC1CCC(NC(=O)c2cc3cccnc3n(CCCCCCF)c2=O)CC1` (stereo not drawn), the Ki on Cannabinoid receptor 1 amounted to 35.7 nM; on Cannabinoid receptor 2 [1] it was 1.46 nM. Further, the Ratio Ki in the assay on HEK293 worked out at 24.4.

As to `COc1ccc(-c2cnc3c(c2)cc(C(=O)NC2CCC(C)CC2)c(=O)n3Cc2ccc(F)cc2)cc1` (stereo not drawn), the Ki on Cannabinoid receptor 1 worked out at 3260 nM; on Cannabinoid receptor 2 [1] it was 3.83 nM. For the same compound, the Ratio Ki in the assay on HEK293 is 851.

Regarding `CC1CCC(NC(=O)c2cc3cccnc3n(CCCC(=O)O)c2=O)CC1` (stereo not drawn), the Ki is greater than 10000 nM at Cannabinoid receptor 1 and 2470 nM on Cannabinoid receptor 2 [1].

As to `CCCC(C)(C)c1ccc2c(c1)OC(C)(C)[C@@H]1CC=C(C)C[C@@H]21`, in the assay with HEK293, the Ratio Ki stood at 226.

Consider `CC1CCC(NC(=O)c2cc3cccnc3n(CCCO)c2=O)CC1` (stereo not drawn), for which the Ki on Cannabinoid receptor 1 was greater than 10000 nM; at Cannabinoid receptor 2 [1], 129 nM.

As to `CC1CCC(NC(=O)c2cc3cccnc3n(CCCCF)c2=O)CC1` (stereo not drawn), the Ki amounted to 1010 nM on Cannabinoid receptor 1 and 1.36 nM at Cannabinoid receptor 2 [1]. In addition, the IC50 at Cannabinoid receptor 2 [1] is 5.35 nM. Also, in the assay on HEK293, the Ratio Ki amounted to 743. Also, the EC50 on Cannabinoid receptor 2 [4] came to 21.8 nM; at Cannabinoid receptor 2 [5], 20.6 nM.

For `C[C@H]1CC[C@H](NC(=O)c2cc3cc(-c4ccco4)cnc3n(Cc3ccc(F)cc3)c2=O)CC1`, the Ki on Cannabinoid receptor 1 is greater than 10000 nM; on Cannabinoid receptor 2 [1], 94.2 nM. Also, the Ratio Ki with HEK293 was greater than 106.

Consider `CC1CCC(NC(=O)c2cc3cc(-c4cccs4)cnc3n(Cc3ccc(F)cc3)c2=O)CC1` (stereo not drawn), for which the Ki on Cannabinoid receptor 1 worked out at 3280 nM; on Cannabinoid receptor 2 [1], 1.85 nM. The Ratio Ki in the assay with HEK293 amounted to 1770.

In the case of `CC1CCC(NC(=O)c2cc3cccnc3n(CCCCC(=O)O)c2=O)CC1` (stereo not drawn), the Ki is greater than 10000 nM at Cannabinoid receptor 1 and 1340 nM at Cannabinoid receptor 2 [1].

Regarding `CC1CCC(NC(=O)c2cc3cc(-c4ccco4)cnc3n(CCN3CCOCC3)c2=O)CC1` (stereo not drawn), the Ki on Cannabinoid receptor 1 is 52.9 nM; on Cannabinoid receptor 2 [1], 0.35 nM. The Ratio Ki in the assay on HEK293 turned out to be 151.

In the case of `C[C@H]1CC[C@@H](NC(=O)c2cc3cc(-c4cccs4)cnc3n(Cc3ccc(F)cc3)c2=O)CC1`, the Ki at Cannabinoid receptor 1 came out at 472 nM; at Cannabinoid receptor 2 [1], 0.96 nM. The Ratio Ki with HEK293 is 491.

As for `COc1ccc(-c2cnc3c(c2)cc(C(=O)NC2CCC(C)CC2)c(=O)n3CCN2CCOCC2)cc1` (stereo not drawn), the Ki on Cannabinoid receptor 1 was greater than 10000 nM; at Cannabinoid receptor 2 [1] it was 1.47 nM. The values for the IC50 on Cannabinoid receptor 2 [2] and on Cannabinoid receptor 2 [3] (u2os) were 54 nM and “ND(Insoluble)”, respectively.

Regarding `C[C@H]1CC[C@H](NC(=O)c2cc3cc(Br)cnc3n(Cc3ccc(F)cc3)c2=O)CC1`, the Ki at Cannabinoid receptor 1 worked out at 166 nM; at Cannabinoid receptor 2 [1], 1.12 nM. Also, in the assay on HEK293, the Ratio Ki stood at 148.

For the compound `CC1CCC(NC(=O)c2cc3cc(-c4ccco4)cnc3n(Cc3ccc(F)cc3)c2=O)CC1` (stereo not drawn), the Ki on Cannabinoid receptor 1 came out at 3440 nM; at Cannabinoid receptor 2 [1], 0.67 nM. Moreover, the Ratio Ki in the assay on HEK293 turned out to be 5140.

On to `CCCCn1c(=O)c(C(=O)NC2CCC(C)CC2)cc2cccnc21` (stereo not drawn), for which the inhibitory constant (Ki) turned out to be 2310 nM at Cannabinoid receptor 1 and 3.9 nM on Cannabinoid receptor 2 [1]. Also, in the assay with HEK293, the Ratio Ki came to 593.

In the case of `C[C@H]1CC[C@H](NC(=O)c2cc3cc(-c4cccs4)cnc3n(Cc3ccc(F)cc3)c2=O)CC1`, the Ki at Cannabinoid receptor 1 is 430 nM; at Cannabinoid receptor 2 [1], 65.6 nM. Also, the Ratio Ki in the assay with HEK293 was 6.5.

Take `CC1CCC(NC(=O)c2cc3cccnc3n(CCCCCF)c2=O)CC1` (stereo not drawn): the values for the Ki on Cannabinoid receptor 1 and at Cannabinoid receptor 2 [1] were 22.6 nM and 0.56 nM, respectively. In addition, the Ratio Ki with HEK293 worked out at 40.3.

Turning to `CC1CCC(NC(=O)c2cc3cccnc3n(Cc3ccc(F)cc3)c2=O)CC1` (stereo not drawn), the IC50 at Cannabinoid receptor 2 [1] was 1.37 nM. For the same compound, the Ratio Ki in the assay with HEK293 amounted to 222. For the same compound, the concentration giving a half-maximal response (EC50) on Cannabinoid receptor 2 [4] and at Cannabinoid receptor 2 [5] was 29.6 nM throughout.

As for `CC1CCC(NC(=O)c2cc3cccnc3n(CCO)c2=O)CC1` (stereo not drawn), the values for the Ki at Cannabinoid receptor 1 and at Cannabinoid receptor 2 [1] were greater than 10000 nM and 2100 nM, respectively.

In the case of `CC1CCC(NC(=O)c2cc3cccnc3n(CCCCO)c2=O)CC1` (stereo not drawn), the figures for the Ki on Cannabinoid receptor 1 and on Cannabinoid receptor 2 [1] were greater than 10000 nM and 53.3 nM, respectively. In addition, the IC50 at Cannabinoid receptor 2 [1] came out at 210 nM. Further, the EC50 on Cannabinoid receptor 2 [4] came to 23.7 nM.

Take `CC1CCC(NC(=O)c2cc3cc(-c4ccc(F)cc4)cnc3n(CCN3CCOCC3)c2=O)CC1` (stereo not drawn): the Ki on Cannabinoid receptor 1 came out at 66.7 nM; at Cannabinoid receptor 2 [1], 0.68 nM. For the same compound, the Ratio Ki in the assay with HEK293 worked out at 98.

Consider `CC1CCC(NC(=O)c2cc3cc(-c4cccs4)cnc3n(CCN3CCOCC3)c2=O)CC1` (stereo not drawn), for which the Ki at Cannabinoid receptor 1 amounted to 32.7 nM; on Cannabinoid receptor 2 [1], 0.17 nM. Moreover, the Ratio Ki with HEK293 is 192.

Turning to `CCOC(=O)CCCn1c(=O)c(C(=O)NC2CCC(C)CC2)cc2cccnc21` (stereo not drawn), the Ki is greater than 10000 nM on Cannabinoid receptor 1 and 62.6 nM on Cannabinoid receptor 2 [1].

On to `CC1CCC(NC(=O)c2cc3cccnc3n(CCN3CCOCC3)c2=O)CC1` (stereo not drawn), for which the Ratio Ki in the assay with HEK293 was determined as 526. Besides, the results for the EC50 at Cannabinoid receptor 2 [4] and on Cannabinoid receptor 2 [5] were 17.6 nM and 28 nM, respectively.

The values are drawn from ChEMBL document CHEMBL3352718, “CB2-selective cannabinoid receptor ligands: synthesis, pharmacological evaluation, and molecular modeling investigation of 1,8-Naphthyridin-2(1H)-one-3-carboxamides” (J Med Chem, 2014).
